Assay results reported in ChEMBL document CHEMBL4033788, “Novel Ligustrazine-Based Analogs of Piperlongumine Potently Suppress Proliferation and Metastasis of Colorectal Cancer Cells in Vitro and in Vivo” (J Med Chem, 2018).
Calls of active or inactive are those of the source. The calls are words filed in the database; no cut-off is given here.

Key:
[1] = tested on: K562; experiment: Antiproliferative activity against human K562 cells after 72 hrs in presence of ligustrazine by MTT assay; format: functional, cell-based; conditions: K562, 72 h
How it was run: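 Cells grown in RPMI 1640 with 10% FBS in 96-well plates overnight, then exposed to test agents in triplicate for 72 h. MTT (5 mg/mL stock) added for the last 4 h, formazan dissolved in DMSO, absorbance read at 570 nm. Inhibition = (1 − OD treated/OD control) × 100%.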

[2] = tested on: HCT-116; experiment: Inhibition of TGF-beta1-induced increase in expression levels of twist protein in human HCT116 cells at 50 nM after 48 hrs by Western blot analysis; format: functional, cell-based
How it was run: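 HCT-116 cells (1 × 10^6/well, plated overnight) were exposed to TGF-β1 (10 ng/mL) for 48 h, with or without test compound; vehicle was 0.1% DMSO. Lysates (20 μg/lane) were run on 7.5% SDS-PAGE and blotted to PVDF, with primary antibody overnight at 4 °C and HRP/ECL detection. Band densities were normalised to β-actin across three independent experiments.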

[3] = target: T1, Catenin beta-1 (Homo sapiens) (UniProt P35222); experiment: Inhibition of TGF-beta1-regulated decrease in cytoplasmic beta-catenin in human HCT116 cells at 50 nM after 48 hrs by Western blot analysis; format: cell-based
T1 sequence (whole entry): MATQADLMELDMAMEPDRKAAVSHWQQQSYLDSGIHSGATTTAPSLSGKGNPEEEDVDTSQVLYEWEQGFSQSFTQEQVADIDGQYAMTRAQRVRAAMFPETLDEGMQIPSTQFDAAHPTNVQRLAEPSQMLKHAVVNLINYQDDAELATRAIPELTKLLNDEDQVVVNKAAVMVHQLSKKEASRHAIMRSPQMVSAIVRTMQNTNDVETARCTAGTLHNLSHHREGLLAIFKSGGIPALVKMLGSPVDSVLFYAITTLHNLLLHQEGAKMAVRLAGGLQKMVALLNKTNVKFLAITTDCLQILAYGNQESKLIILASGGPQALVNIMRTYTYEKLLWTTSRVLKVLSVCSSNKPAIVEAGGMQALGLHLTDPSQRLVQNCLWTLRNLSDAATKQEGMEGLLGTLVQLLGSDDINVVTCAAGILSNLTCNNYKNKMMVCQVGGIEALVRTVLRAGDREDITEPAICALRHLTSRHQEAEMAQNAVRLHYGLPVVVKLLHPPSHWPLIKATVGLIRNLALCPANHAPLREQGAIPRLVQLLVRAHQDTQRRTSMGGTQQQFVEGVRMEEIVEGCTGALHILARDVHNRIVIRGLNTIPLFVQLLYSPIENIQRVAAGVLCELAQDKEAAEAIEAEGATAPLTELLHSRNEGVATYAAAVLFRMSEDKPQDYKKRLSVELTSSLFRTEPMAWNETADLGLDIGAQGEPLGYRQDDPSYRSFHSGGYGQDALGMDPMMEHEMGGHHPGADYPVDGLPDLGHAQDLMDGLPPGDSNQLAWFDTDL
How it was run: (§1)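 Cytoplasmic and nuclear β-catenin were measured by Western blot in HCT-116 cells given TGF-β1 (10 ng/mL) for 48 h, with or without compound, against 0.1% DMSO vehicle. Lysates (20 μg/lane) were run on 7.5% gels and transferred to PVDF, with Lamin A among the antibodies used. Blots were read by ECL and densitometry, n = 3 independent experiments.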

[4] = tested on: Mus musculus; experiment: Toxicity in BALB/c nude mouse xenografted with human HCT116 cells assessed as mortality at 4 mg/kg, ip administered thrice a week for 6 consecutive weeks; format: organism-based; conditions: in vivo
How it was run: (§2)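 Lung metastasis model: HCT-116 cells in serum-free medium injected into tail vein of BALB/c nude mice, then randomized and given vehicle or compound ip (1, 2 or 4 mg/kg) three times a week. Body weight recorded weekly, survival monitored (n = 6); mice sacrificed after 40 days and lungs examined by H&E histology.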

[5] = Stability of compound in stimulated gastric fluid at 1 uM after 4 hrs by LC-MS/MS analysis
[6] = Acute toxicity in ip dosed ICR mouse assessed as mortality after 14 days; format: organism-based; conditions: in vivo
[7] = Acute toxicity in ICR mouse assessed as survival rate at 400 mg/kg, ip administered for 14 days relative to control; format: organism-based; conditions: in vivo
[8] = Acute toxicity in ICR mouse assessed as survival rate at 100 mg/kg, ip administered for 14 days relative to control; format: organism-based; conditions: in vivo
[9] = tested on: Mus musculus; experiment: Hepatotoxicity in BALB/c nude mouse xenografted with human HCT116 cells at 2.5 to 5 mg/kg, ip administered for 21 consecutive days; format: toxicity, organism-based; conditions: in vivo
How it was run: (§3)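 Male BALB/c nude mice (3−5 weeks) inoculated sc with 1 × 10^7 HCT-116 cells; at tumour volume about 75 mm3 randomized (n = 8 per group) and dosed ip daily at 2.5 or 5 mg/kg for 21 consecutive days. Body weights monitored; liver, kidney, lung and heart inspected for size and morphology at sacrifice.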

[10] = tested on: Mus musculus; experiment: Toxicity in BALB/c nude mouse xenografted with human HCT116 cells assessed as abnormality in lung at 2.5 to 5 mg/kg, ip administered for 21 consecutive days; format: organism-based; conditions: in vivo; how it was run: as §3
[11] = tested on: Mus musculus; experiment: Toxicity in BALB/c nude mouse xenografted with human HCT116 cells assessed as mortality at 2 to 4 mg/kg, ip administered thrice a week for 6 consecutive weeks; format: organism-based; conditions: in vivo; how it was run: as §2
[12] = tested on: HCT-116; experiment: Inhibition of TGF-beta1-induced decrease in expression levels of E-cadherin protein in human HCT116 cells after 48 hrs by Western blot analysis; format: functional, cell-based
How it was run: (§4)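 HCT-116 cells treated with or without TGF-β1 (10 ng/mL) for 48 h, with or without test agent. Lysates (20 μg/lane) run on 7.5% SDS-PAGE and transferred to PVDF. Probed for p-Akt (Ser473), Akt, p-GSK-3β (S9), GSK-3β, E-cadherin, MMP-9 and β-actin, detected by ECL. Densitometry relative to β-actin or total protein. Three independent experiments.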

[13] = tested on: HCT-116; experiment: Inhibition of TGF-beta1-induced increase in expression levels of MMP-9 protein in human HCT116 cells after 48 hrs by Western blot analysis; format: functional, cell-based; how it was run: as §4
[14] = target: Glycogen synthase kinase-3 beta (Homo sapiens) (UniProt P49841); experiment: Inhibition of TGF-beta1-induced GSK-3beta phosphorylation in human HCT116 cells after 48 hrs by Western blot analysis; format: cell-based; how it was run: as §4
[15] = target: T1, Catenin beta-1 (Homo sapiens); experiment: Inhibition of TGF-beta1-regulated increase in nuclear beta-catenin in human HCT116 cells at 2 to 50 nM after 48 hrs by Western blot analysis; format: cell-based; how it was run: as §1
[16] = tested on: HCT-116; experiment: Antitumor activity against human HCT116 cells xenografted in BALB/c nude mouse assessed as reduction in tumor size at 2.5 to 5 mg/kg, ip administered daily for 21 consecutive days; format: functional, organism-based
How it was run: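 Male BALB/c nude mice, 3–5 weeks old, inoculated subcutaneously with 1 × 10^7 HCT-116 cells. At about 75 mm³ tumor volume, randomized (n = 8/group) and dosed intraperitoneally daily. Volume by caliper as d² × D/2. At the end, tumors excised and weighed; inhibition = (Wcontrol − Wtreated)/Wcontrol × 100%.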

Glycogen synthase kinase-3 beta (Homo sapiens), sequence (P49841 whole entry, looked up): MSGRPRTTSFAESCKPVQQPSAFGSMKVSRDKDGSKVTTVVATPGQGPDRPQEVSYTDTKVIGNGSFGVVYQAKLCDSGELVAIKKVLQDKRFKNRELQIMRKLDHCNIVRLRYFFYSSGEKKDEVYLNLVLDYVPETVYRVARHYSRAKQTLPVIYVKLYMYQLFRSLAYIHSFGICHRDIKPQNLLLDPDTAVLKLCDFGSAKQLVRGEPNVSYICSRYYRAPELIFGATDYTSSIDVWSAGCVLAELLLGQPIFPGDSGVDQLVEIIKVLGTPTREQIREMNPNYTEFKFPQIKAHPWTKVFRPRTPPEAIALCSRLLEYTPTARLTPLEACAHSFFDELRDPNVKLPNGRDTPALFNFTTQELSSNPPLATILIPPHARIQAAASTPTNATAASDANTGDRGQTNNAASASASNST

| Compound | IC50 [1] | inhibition [2] | inhibition [3] | Activity [4] | Stability [5] | LD50 at 336 h [6] | survival at 336 h [7] | survival at 336 h [8] | Activity [9] | Activity [10] | Activity [11] | inhibition [12] | inhibition [13] | inhibition [14] | inhibition [15] | Activity [16] |
| --- | --- | --- | --- | --- | --- | --- | --- | --- | --- | --- | --- | --- | --- | --- | --- | --- |
| COc1cc(/C=C/C(=O)N2CCC=CC2=O)cc(OC)c1OC [PIPLARTINE] | 5.09 µM | Active | Active | Non-Toxic | – | – | – | – | – | – | – | – | – | – | – | – |
| Cc1nc(C)c(/C=C/C(=O)N2CCC=C(Cl)C2=O)nc1C | – | – | – | – | Stable | 148 mg/kg | 0% | 80% | Non-Toxic | Non-Toxic | Non-Toxic | Dose-dependent effect | Dose-dependent effect | Dose-dependent effect | Active | Active |
